# Source: PubChem BioAssay
# EBI2 block: antagonists of human EBI2 receptor | P32249 | EBI2 beta-arrestin recruitment, luminescence, 7a,25-OHC stimulated | inhibition, % at 5 µM | actives 0.81% (n = 360,000) | AID 651636; in the data active means inhibition above about 38%;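 further: enzyme fragment complementation signal reports receptor beta-arrestin coupling in cells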
# CCR6 antag: CCR6 (human) receptor antagonism. inhibition, % at 20 µM. P51684. AID 493098. CHO-K1 CCR6 PathHunter beta-arrestin, luminescence, CCL20-stimulated. actives 0.49% (n = 340,000);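 active means compounds whose inhibition of the agonist-driven luminescence signal at 20 µM reaches about 50%, limit read from the data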;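 further: cells stimulated with CCL20 at 14 nM final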
# APJ antagonist: APJ receptor antagonism; P35414; CHO-K1 APJ beta-arrestin complementation, luminescence; inhibition, % at 20 µM; actives 0.32% (n = 330,000); AID 2521;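 active means inhibition above about 40% at 20 µM, limit read from the data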;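 further: cells challenged with 10 nM apelin-13 agonist together with compound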
# CXCR6 inh: blocks human CXCR6 beta-arrestin recruitment; O00574; CHO-K1 PathHunter CXCR6 beta-arrestin, luminescence; inhibition, % at 20 µM; actives 0.36% (n = 360,000); AID 602244; in the data active means inhibition above about 34%, passing the limit was not always enough;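 further: antagonist mode with CXCL16 agonist at 10 nM final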
# Target sequence (O00574 whole entry, looked up): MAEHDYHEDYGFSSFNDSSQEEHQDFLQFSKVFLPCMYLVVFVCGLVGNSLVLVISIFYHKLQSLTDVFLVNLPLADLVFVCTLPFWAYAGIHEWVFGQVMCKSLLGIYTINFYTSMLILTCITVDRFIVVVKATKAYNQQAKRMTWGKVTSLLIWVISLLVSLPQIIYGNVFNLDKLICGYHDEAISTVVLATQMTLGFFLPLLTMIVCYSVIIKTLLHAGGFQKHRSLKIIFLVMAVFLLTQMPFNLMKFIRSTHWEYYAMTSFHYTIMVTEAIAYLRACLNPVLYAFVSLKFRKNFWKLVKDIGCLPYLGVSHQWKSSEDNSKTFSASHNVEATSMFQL
# APJ ag: APJ receptor agonism; activation, % at 20 µM; CHO-K1 APJ PathHunter beta-arrestin, luminescence; 0% DMSO wells, 100% apelin; AID 2520; actives 0.11% (n = 330,000);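 active means activation more than six SD over the plate average, tested at 20 µM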
#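 Test system: CHO-K1 APJ beta-arrestin complementation cell line. Amount: cell density 1000 per well. Controls: DMSO negative, 10 nM Apelin-13 positive. Signal: luminescent beta-gal fragment complementation, chemiluminescent substrate. Read-out basis: agonist-driven arrestin binding to APJ. Timing: compound stimulation 90 min at 25 °C, detection 60 min.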
# EBI2 conf: EBI2 (human) antagonism, single concentration confirmation. actives 29% (n = 2,400). shares compounds with EBI2 block. EBI2 beta-arrestin luminescence, 7a,25-OHC antagonism. inhibition, % at 5 µM;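 active means inhibition of at least 50%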
# EBI2 ag: EBI2 agonism counter-screen. AID 652000. activation, % at 5 µM. 2,400 tested, under 10 active. shares compounds with EBI2 block. EBI2-expressing cells, agonist mode, luminescence, 60 min; 0% vehicle, 100% 7α,25-dihydroxycholesterol control;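 active means activation of at least 50%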
# bGal counter: beta-galactosidase inhibition counter-screen; purified beta-galactosidase, luminescent Galacton Star, 15 min; shares compounds with EBI2 block; AID 652176; inhibition, % at 5 µM; actives 1% (n = 2,400);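 active means replicate-average signal at least 3 plate SD below neutral wells, shown as high inhibition, flagging enzyme-inhibiting false positives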;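 further: higher means stronger loss of beta-gal luminescence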
# Hits are given with their value; n = inactive; x = no result given. An excerpt weighted towards active compounds, which were near 1.5% of everything screened.
SMILES,EBI2 block,CCR6 antag,APJ antagonist,CXCR6 inh,APJ ag,EBI2 conf,EBI2 ag,bGal counter
COc1ccccc1CNC(=O)CC12CC3CC(CC(Br)(C3)C1)C2,n,n,n,n,n,x,x,x
CC(C)(C)OC(=O)N(CCc1ccccc1)Cc1ccccc1OCc1cccc(NC(=O)/C=C/c2ccccc2)c1,n,n,x,n,x,x,x,x
CC(C)(C)C(=O)N1CCN(c2ccc(Cl)cc2[N+](=O)[O-])CC1,n,n,n,n,n,x,x,x
O=C1CCN(Cc2ccccc2)C=C1c1ccc(C(F)(F)F)cc1,69,n,n,n,n,n,n,n
COc1ccc(C(C)=O)cc1COC(=O)C1CCN(C(=O)c2ccc(Cl)cc2)CC1,77,n,n,n,n,n,n,n
COc1cc(CN2CCCCC2C(=O)Nc2ccc(Oc3ccccc3)nc2)ccc1O (stereo not drawn),86.9,n,n,n,n,50.4,n,n
COc1cc(F)ccc1-c1csc(C(C)(O)c2ccccc2)n1 (stereo not drawn),n,x,x,n,x,x,x,x
Cn1c(=O)c2cc(NC(=O)CCc3cccnc3)ccc2n1Cc1cccc(C(F)(F)F)c1,n,x,x,n,x,x,x,x
CCOC(=O)N(C)c1c(CC)nc2c(OCc3ccc(Cl)cc3Cl)cccn12,45,x,x,n,x,77,n,n
C(=C\c1ccccc1)/CN1CCN(C(c2cccc3ccccc23)c2nnnn2-c2ccc3c(c2)OCCO3)CC1 (stereo not drawn),55,x,x,n,x,n,n,n
CC(C)(C)c1ccc(/C=C/C(=O)N2CCN(c3ncccn3)CC2)cc1,65,n,n,n,n,61,n,n
COc1cc(/C=C/C(=O)NCCn2c(C)cc3ccccc32)cc(OC)c1OC,n,n,n,n,n,x,x,x
O=C(COc1ccc2ccccc2c1)N1CCN(C(=O)c2cccnc2)CC1,78,n,n,n,n,64,n,n
CC(=O)c1cccc(NC(=O)COC(=O)c2ccc3c(c2)OCO3)c1,n,n,n,n,n,x,x,x
COc1ccc(C(c2nnnn2C2CCCCC2)N2CCN(C/C=C/c3ccccc3)CC2)cc1 (stereo not drawn),60.1,x,x,n,x,n,n,n
NC(N)=N/N=C/c1ccccc1,n,n,n,n,n,x,x,x
CC(=O)N1CCN(C(=O)COc2ccc(Br)cc2)CC1,n,n,n,n,n,x,x,x
COC(=O)c1cc2c(ccn2-c2ccc(F)cc2)n1Cc1ccc(OC)cc1,44,n,n,n,n,n,n,n
CCN1C(=O)/C(=C\c2nc3ccccc3c(=O)n2CC)c2ccccc21,n,n,n,n,n,x,x,x
Cc1nc(N/N=C/c2ccc(O)cc2)c2cnn(-c3ccccc3)c2n1,52.8,n,n,n,n,n,n,n
O=C(c1cc2ccccc2o1)N1CCN(S(=O)(=O)c2ccccc2)CC1,75,n,n,n,n,n,n,n
Cc1ccc(C(=O)Cn2c(C(=O)/C=C/c3ccccc3)nc3ccccc32)cc1,48,n,n,n,n,n,n,n
Cc1cccc(CN2CCN(C3CN(Cc4cn(Cc5ccc(Cl)cc5)nn4)S(=O)(=O)C3)CC2)c1 (stereo not drawn),n,x,x,n,x,x,x,x
Cc1ccnc(NC(=O)c2sc3cc(Cl)ccc3c2Cl)c1,54.7,n,n,n,n,55.2,n,n
C[C@H]1CN([C@@H](C)CO)S(=O)(=O)c2ccc(Br)cc2O[C@H]1CN(C)C(=O)Cc1ccccc1,n,x,x,n,x,x,x,x
CSc1ccc(/C=C(\NC(=O)c2ccco2)C(=O)N2CCCCC2)cc1,n,n,n,n,n,x,x,x
